Assay in all cases: Cell viability assay
Holding throughout (type): cell-based, human

Assay [1] concerns A2780cis (cisplatin-resistant ovarian cancer cells). The conditions noted are these: read-out: IC50 A2780cis; 96 h of incubation. In short, it runs like this:
(§1)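 Cells cultured per supplier at 37 °C, 5% CO2, and seeded at 1.5 × 10^3 per well. Treated with six concentrations of test compound (0.001, 0.01, 0.1, 1, 10 and 100 μM final), diluted into culture medium from a 10 mM DMSO stock; cisplatin stock in water. Viability read by CellTiter-Glo after 96 h. IC50 from triplicates, error bars as standard deviations.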

Assay [2] relates to MDA-MB-231 (triple-negative breast cancer). The conditions noted are these: read-out: IC50 MDA-MB-231; 96 h of incubation. In short, it runs like this: as §1
For another assay, the system named is U87 (glioblastoma). The conditions noted are these: read-out: IC50 U87; 96 h of incubation. In short, it runs like this:
as §1

In assay [3] the test system is MRC-5 (normal lung fibroblasts). The settings on record: read-out: IC50 MRC-5; 96 h of incubation. The procedure, abridged: as §1
In assay [4] the test system is A2780 (cisplatin-sensitive ovarian cancer cells). The conditions noted are these: read-out: IC50 A2780; 96 h of incubation. The procedure, abridged: as §1

On to `C[N+]12CN3CN(C1)C[PH]([Pd]([I])([c]1ccc([N+](=O)[O-])cc1)[PH]14CN5CN(C[N+](C)(C5)C1)C4)(C3)C2.F[P-](F)(F)(F)(F)F.F[P-](F)(F)(F)(F)F` [7b], for which the IC50 in assay [1] is 0.18 ± 0.02 µM; in assay [2], 6.7 ± 0.9 µM; with U87 (glioblastoma), 90 ± 10 µM; in assay [3] it was above 100 µM; in assay [4], 3.1 ± 0.3 µM.

With `N.N.[Cl][Pt][Cl]` [Cisplatin, cisplatin, reference compound], the values for the IC50 (in assay [1]; in the assay on U87 (glioblastoma); in assay [3]) were 45 ± 5 µM, 10.4 ± 0.4 µM and 4 ± 1 µM, respectively.

For orientation: IC50 means the midpoint of a concentration-inhibition curve.

(Values after paper PMC12044415 (RSC Advances, 2025).)
